Results from ChEMBL document CHEMBL5131470, “Structure-activity and structure-property relationship studies of spirocyclic chromanes with antimalarial activity” (Bioorg Med Chem, 2022).
≈ marks a conversion by molar mass, not a printed value.

How the values were obtained:
Plasmodium falciparum [1] = experiment: Antimalarial activity against chloroquine-resistant Plasmodium falciparum Dd2 assessed as inhibition of parasite growth incubated for 72 hrs by SYBR green I-based DNA quantification assay; format: functional, organism-based; details: Dd2, 72 h
[2] = Aqueous solubility of the compound at pH 6.5; details: aqueous solution
[3] = Octanol-water distribution coefficient, logD of the compound at pH 7.4 by HPLC-based analysis; format: physicochemical
[4] = Octanol-water distribution coefficient, logD of the compound at pH 3 by HPLC-based analysis; format: physicochemical
[5] = Cytotoxicity against human HepG2 cells assessed as reduction in cell viability incubated for 48 hrs by MTS assay; format: toxicity, cell-based
Procedure, shortened: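 HepG2 human hepatoma cells were seeded at 2,500 cells/well in 384-well plates and incubated 24 h. Serial compound dilutions (0–40 μM range) were added, then cells were incubated a further 48 h.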

[6] = Selectivity index, ratio of EC50 for cytotoxicity against human HepG2 cells to EC50 for antimalarial activity against chloroquine-resistant Plasmodium falciparum Dd2; format: toxicity, cell-based; details: read-out: Ratio EC50
Procedure, shortened: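 Human HepG2 hepatoma cells were seeded at 2,500 cells/well and grown 24 h. Serial dilutions of compound (0–40 μM) were then added for another 48 h. […] SI = EC50(HepG2)/EC50(Dd2).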

[7] = Aqueous solubility of the compound at pH 2 by HPLC analysis; format: physicochemical; details: aqueous solution
Procedure, shortened: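 Aqueous solubility was measured at pH 2.0 with an in-house HPLC assay. Values are reported as bins: ≤10 μM, 10–20 μM, 20–40 μM, 40–80 μM and ≥80 μM.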

Plasmodium falciparum [8] = experiment: Antiplasmodial activity against artemisinin-resistant Plasmodium falciparum ARC08-022 assessed as inhibition of parasite growth incubated for 48 hrs by time zero-[3H]hypoxanthine incorporation assay; format: functional, organism-based
Plasmodium falciparum [9] = experiment: Antiplasmodial activity against chloroquine-sensitive Plasmodium falciparum D6 assessed as inhibition of parasite growth incubated for 48 hrs by time zero-[3H]hypoxanthine incorporation assay; format: functional, organism-based

Row | Compound | EC50 (Plasmodium falciparum [1]) | solubility [2] | logD [3] | logD [4] | EC50 at 48 h [5] | selectivity ratio [6] | solubility [7] | EC50 (Plasmodium falciparum [8]) | EC50 (Plasmodium falciparum [9])
1 | O=C1CC2(CCN(CC(O)c3ccc(Cl)c(Cl)c3)CC2)Oc2c1ccc1ccccc21 (stereo unspecified) | > 2.5 µM | – | – | – | – | – | – | – | –
2 | O=C1CC2(CCNCC2)Oc2c1ccc1ccccc21 | 2.27 µM | ≥ 80 µM | 1.78 | 1.48 | 7 µM | 3.2 | ≥ 80 µM | – | –
3 | O=C1CC2(CCN(CCC3CCCCC3)CC2)Oc2c1ccc1ccccc21 | 0.71 µM | 10 µM (≈ 3.78 µg/mL) | 4.5 | 2.99 | 16 µM | 31.2 | 20 µM (≈ 7.55 µg/mL) | – | –
4 | CCN1CCC[C@]2(CC(=O)c3ccc4ccccc4c3O2)C1 | > 2.5 µM | – | – | – | 5 µM | 1.3 | – | – | –
5 | O[C@H](CN1CCC2(CC1)C[C@@H](O)c1ccc3ccccc3c1O2)c1ccc(F)c(F)c1 | > 2.5 µM | – | – | – | 17 µM | < 7 | – | – | –
6 | c1ccc2c3c(ccc2c1)CCC1(CCN(CCC2CCCCC2)CC1)O3 | 1.47 µM | – | 4.74 | – | 2 µM | 1.1 | 40 µM (≈ 14.5 µg/mL) | – | –
7 | O[C@H](CN1CCC2(CC1)C[C@H](O)c1ccc3ccccc3c1O2)c1ccc(F)c(F)c1 | 1.79 µM | – | – | – | > 20 µM | 11 | – | – | –
8 | OC1CC2(CCN(CCc3ccc(Cl)c(Cl)c3)CC2)Oc2c1ccc1ccccc21 (stereo unspecified) | 2.1 µM | – | – | – | – | – | – | 2.01 µM | 1.32 µM
9 | c1cc2c(c3c1CCCC3)OC1(CCNCC1)CC2 | > 2.5 µM | – | – | – | > 20 µM | 4 | – | – | –
10 | OC1CC2(CCN(CCc3ccc(F)c(F)c3)CC2)Oc2c1ccc1ccccc21 (stereo unspecified) | 0.53 µM | ≥ 80 µM | 3.15 | 2.62 | > 20 µM | > 32.5 | ≥ 80 µM | – | –
11 | CCN1CCC2(CC1)CC(O)c1ccc3ccccc3c1O2 (stereo unspecified) | > 2.5 µM | 20 µM (≈ 5.95 µg/mL) | 1.88 | 1.51 | 16 µM | 3.2 | 20 µM (≈ 5.95 µg/mL) | – | –
12 | CCN1CCC[C@]2(CC(O)c3ccc4ccccc4c3O2)C1 (stereo partly specified) | > 2.5 µM | – | – | – | > 20 µM | > 7.6 | – | – | –
13 | O=C1CC2(CCN(CC(O)c3ccc(F)c(F)c3)CC2)Oc2c1ccc1ccccc21 (stereo unspecified) | 0.85 µM | ≤ 10 µM | 4.51 | 2.79 | > 20 µM | > 6.1 | ≥ 80 µM | – | –
14 | c1ccc(CCN2CCC3(CCc4ccc5ccccc5c4O3)CC2)cc1 | 2.06 µM | – | – | – | > 20 µM | > 9.6 | – | – | –
15 | OC(CN1CCC2(CCc3ccc4ccccc4c3O2)CC1)c1ccc(F)c(F)c1 (stereo unspecified) | 0.53 µM | ≤ 10 µM | 4 | 3.05 | > 20 µM | > 10.4 | 40 µM (≈ 16.4 µg/mL) | 0.97 µM | 0.31 µM
16 | Fc1ccc(CCN2CCC3(CCc4ccc5ccccc5c4O3)CC2)cc1F | 1.91 µM | – | 4.51 | 3.29 | > 20 µM | 4 | 20 µM (≈ 7.87 µg/mL) | – | –
17 | OC1C[C@]2(CCCN(CCc3ccc(F)c(F)c3)C2)Oc2c1ccc1ccccc21 (stereo partly specified) | > 2.5 µM | – | – | – | 6 µM | 1.9 | – | – | –
18 | c1ccc(CCCN2CCC3(CCc4ccc5ccccc5c4O3)CC2)cc1 | 1.41 µM | – | – | – | > 20 µM | > 45.6 | – | – | –
19 | OC1C[C@@]2(CCCN(CCc3ccc(F)c(F)c3)C2)Oc2c1ccc1ccccc21 (stereo partly specified) | 0.61 µM | – | – | – | > 20 µM | > 34.5 | – | – | –
20 | CCN1CCC[C@@]2(CC(O)c3ccc4ccccc4c3O2)C1 (stereo partly specified) | 0.63 µM | – | – | – | > 20 µM | > 28.8 | – | – | –
21 | CCN1CCC2(C=Cc3ccc4ccccc4c3O2)CC1 | 1.14 µM | – | – | – | 12 µM | 9.7 | – | – | –
22 | O=C1CC2(CCN(CCc3ccc(Cl)c(Cl)c3)CC2)Oc2c1ccc1ccccc21 | > 2.5 µM | – | – | – | – | – | – | – | –
23 | CCN1CCC[C@@]2(CC(=O)c3ccc4ccccc4c3O2)C1 | > 2.5 µM | – | – | – | 8 µM | < 1.6 | – | – | –
24 | Fc1ccc(CCN2CCC3(CCc4ccc5c(c4O3)CCCC5)CC2)cc1F | > 2.5 µM | – | – | – | > 20 µM | 4 | – | – | –
25 | O=C(CN1CCC2(CC1)CC(=O)c1ccc3ccccc3c1O2)c1ccc(F)c(F)c1 | 1.3 µM | 40 µM (≈ 16.9 µg/mL) | 1.82 | 1.52 | 4 µM | 2.7 | 40 µM (≈ 16.9 µg/mL) | – | –
